Screening results: PubChem, several laboratories
UBC13 inh: inhibitors of human UBC13 polyubiquitin chain formation; 0.47% of 330,000 active; inhibition, % at 20 µM; P61088; TR-FRET; AID 485273; in the data active = inhibition above about 45%, passing the limit was not always enough; inconclusive = no clear call, values can overlap the other calls
Apaf-1 inh: human Apaf-1 inhibition. O14727. 0.71% of 330,000 active. inhibition, % at 20 µM. AID 489030. reconstituted apoptosome caspase-3 activity, DEVD-Rh110 fluorescence; active = inhibition of at least 40% at 20 µM;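 also: plate controls were DMSO wells for no effect and DEVD-CHO caspase inhibitor wells for full effect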
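Medium: Hepes buffer, pH 7.5 / System: biochemical Apaf-1 apoptosome reconstitution / Measured by: Rh110 fluorescence, excitation 480 nm, emission 540 nm / Times: compound with Apaf-1, dATP, procaspase-3 30 min, then 50 min reaction, room temperature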
MEKK2mut PB1 HTS: signal of MEK5 binding to mutant human MEKK2 PB1 domain; bead flow cytometry, Alexa488-MEK5 binding to MEKK2 mutant; percent response, % at 10 µM; 0.35% of 290,000 active; AID 1530; in the data active = percent response above about 24%, passing the limit was not always enough
MEKK3 PB1 HTS: modulators (inhibitors or enhancers) of MEK5 binding to human MEKK3 PB1 domain | bead-based flow cytometry, Alexa488-MEK5 binding to MEKK3; actives lie on both sides; 0 = blocked by unlabeled MEK5, 100 = vehicle | Q99759 | binding response (% of control), % at 10 µM | 1.4% of 290,000 active;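 active = binding response more than 3 SD above or below the average of its plate-row segment, actives on both sides; inconclusive = wells at one plate position flagged as instrument error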;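 also: Alexa488 bead fluorescence after subtracting the streptavidin-only scavenger bead signal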
Target sequence (Q99759 whole entry, looked up, the tested form may be a part): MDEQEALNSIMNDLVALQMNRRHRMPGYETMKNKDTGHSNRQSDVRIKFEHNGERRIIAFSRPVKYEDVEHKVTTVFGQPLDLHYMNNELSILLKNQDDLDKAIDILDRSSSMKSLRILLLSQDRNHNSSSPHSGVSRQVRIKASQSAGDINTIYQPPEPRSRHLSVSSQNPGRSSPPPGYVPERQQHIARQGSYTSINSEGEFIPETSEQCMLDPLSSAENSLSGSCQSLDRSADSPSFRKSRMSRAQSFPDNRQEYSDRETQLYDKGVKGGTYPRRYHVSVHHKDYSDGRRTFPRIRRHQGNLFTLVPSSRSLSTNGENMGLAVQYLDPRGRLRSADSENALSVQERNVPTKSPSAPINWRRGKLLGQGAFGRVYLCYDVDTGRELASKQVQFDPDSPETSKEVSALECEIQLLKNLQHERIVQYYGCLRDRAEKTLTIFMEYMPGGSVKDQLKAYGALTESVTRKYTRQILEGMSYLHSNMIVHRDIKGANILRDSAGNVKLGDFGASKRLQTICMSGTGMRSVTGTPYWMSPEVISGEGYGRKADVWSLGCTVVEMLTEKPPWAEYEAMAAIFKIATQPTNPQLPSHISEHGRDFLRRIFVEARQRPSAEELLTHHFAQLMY
MEKK2 WT-MEK5: raises or lowers MEK5 binding to wildtype human MEKK2 PB1 domain; Q9Y2U5; bead flow cytometry, Alexa488-MEK5 binding to MEKK2 WT; actives lie on both sides; binding response (% of control), % at 10 µM; 1.1% of 290,000 active; in the data active = binding response below about 67% or above about 130%; inconclusive = no clear call, values can overlap the other calls; inactive = in between
Casp3 UBC13 ctr: caspase-3 inhibition (UBC13 counter-screen); shares compounds with UBC13 inh; AID 488856; inhibition, % at 20 µM; 4% of 1,400 active; Recombinant caspase-3, Caspase-Glo 3/7 luminescence, 60 min;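 active = mean inhibition across replicates above about 26%, limit read from the data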;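 also: plate controls were DMSO with caspase-3 for no effect and DMSO wells lacking enzyme for full effect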
UBC13 confirm: confirmation of human UBC13 polyubiquitin inhibitors | shares compounds with UBC13 inh | inhibition, % at 10 µM | AID 488859 | 68% of 1,400 active | UBC13 polyubiquitination, TR-FRET, biochemical; in the data active = inhibition above about 45%; inconclusive = no clear call, values can overlap the other calls
Numbers without * were called inactive; u = inconclusive; x = not tested or not shown. Compounds with a hit are over-represented: about 2.9% of the library has one in this group of screens.

SMILES	UBC13 inh	Apaf-1 inh	MEKK2mut PB1 HTS	MEKK3 PB1 HTS	MEKK2 WT-MEK5	Casp3 UBC13 ctr	UBC13 confirm
CCOc1ccccc1NS(=O)(=O)c1cn(C)c(=O)n(C)c1=O	1.3	1.5	-3.0	94.0	95.0	x	x
CCC(C)(C(=O)NC1CCCCC1)N(C(=O)C1CCC(=O)N1)c1ccc(C)cc1 (centres undefined)	-5.2	2.1	3.0	97.0	102.0	x	x
Cn1c(=O)cc(SCC(=O)NCCCN2CCN(c3ccc(F)cc3)CC2)c2ccccc21	81.5*	12.5	10.0	120.0	131.0	-2.3	u
O=C(NC1(Cc2ccccc2)CCN(CCCc2ccccc2)C1=O)c1ccccc1 (centres undefined)	21.2	14.8	x	x	x	x	x
CCOc1ccc(-c2csc(NC(=O)c3cccc(N4C(=O)CCC4=O)c3)n2)cc1	57.8*	-15.5	1.0	107.0	109.0	-1.5	u
N#Cc1ccc(NC(=S)NC(=O)C2CCCCC2)cc1	0.3	7.7	x	x	x	x	x
Cc1ccccc1N1C(=O)c2ccccc2C1O (centres undefined)	-4.1	4.0	-1.0	99.0	100.0	x	x
C=C(C)COc1ccc(-c2[nH]ncc2Oc2cccc(OC)c2)c(O)c1	67.5*	24.0	7.0	99.0	113.0	-4.3	67.6*
Cc1cccc(Nc2cc(C)c3c(O)cccc3n2)c1C	74.2*	27.1	-4.0	63.0	98.0	-0.2	58.0*
COc1ccc(Nc2cc(Nc3cc(OC)c(OC)c(OC)c3)ncn2)cc1	54.9*	0.5	6.0	102.0	106.0	-1.1	58.2*
Cc1nc2ccccn2c1C(=O)N/N=C/c1ccccc1[N+](=O)[O-]	63.3*	-28.1	0.0	108.0	102.0	-5.1	-3.1
CCOCCCNC(=O)C(NC(=O)Cc1cccs1)c1ccc(OC)cc1 (centres undefined)	-3.6	-0.4	-2.0	97.0	92.0	x	x
c1coc(-c2nc(-c3ccco3)c(-c3ccco3)nc2-c2ccco2)c1	76.6*	63.4*	-17.0	81.0	72.0	21.1	63.9*
Cc1ccc(-n2c(SCC(=O)NCc3ccco3)nc3c(sc4ccccc43)c2=O)cc1	20.6	-2.0	-1.0	80.0	92.0	x	x
Oc1[nH]c2ccccc2c1N=NC(=S)NCC1CCCO1 (centres undefined)	98.0*	1.5	12.0	103.0	90.0	2.2	101.7*
NC(=O)CCn1c(C(=O)c2cc(Cl)c(N)c(Cl)c2)c2ccccc2[n+]1[O-]	61.5*	5.0	-2.0	102.0	103.0	0.0	65.2*
CCOc1ccc(C(C(=O)NCC2CCCO2)N(C(=O)c2snc(C(N)=O)c2N)c2ccccc2F)cc1 (centres undefined)	47.8*	13.7	0.0	100.0	98.0	-0.1	48.1*
O=[N+]([O-])c1cc(CN2CCCC2)c2cccnc2c1O	x	x	0.0	99.0	101.0	x	x
CCC(=O)NC(=S)NNC(=O)c1ccc(O)cc1	85.5*	2.1	1.0	102.0	102.0	3.5	101.0*
